# Source: PubChem BioAssay AID2648 (Johns Hopkins Ion Channel Center, 2010)
# The campaign covered roughly 310,000 compounds. About 1,100 (0.35%) were called active.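 Rule for the calls: active = fluorescence ratio B-score, a plate-corrected score, at least three library SD, with initial intensity B-score within 5 SD; inactive = the rest.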 This excerpt belongs to a sample that is enriched for actives.
# Target: Potassium voltage-gated channel subfamily KQT member 1 (Homo sapiens) (UniProt P51787)
# Experiment: human KCNQ1 current enhancers – cell-based, thallium flux, high-throughput, primary screen (AID 2648)
# Conditions: CHO-K1 KCNQ1, thallium flux FluxOR fluorescence, at 10 µM; stronger effect = higher value
# Method in brief: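 System: CHO-K1 cells stably expressing KCNQ1 / Medium: assay buffer for compound exposure, DMSO matched across wells / Reagent: thallium- and potassium-containing depolarizing buffer / Compound: one concentration, matched DMSO / Incubation: 20 min compound pretreatment at room temperature / Measured by: kinetic FluxOR fluorescence, 10 s baseline plus 110 s post-stimulus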
# Chain of Potassium voltage-gated channel subfamily KQT member 1 (Homo sapiens) (P51787 whole entry, looked up): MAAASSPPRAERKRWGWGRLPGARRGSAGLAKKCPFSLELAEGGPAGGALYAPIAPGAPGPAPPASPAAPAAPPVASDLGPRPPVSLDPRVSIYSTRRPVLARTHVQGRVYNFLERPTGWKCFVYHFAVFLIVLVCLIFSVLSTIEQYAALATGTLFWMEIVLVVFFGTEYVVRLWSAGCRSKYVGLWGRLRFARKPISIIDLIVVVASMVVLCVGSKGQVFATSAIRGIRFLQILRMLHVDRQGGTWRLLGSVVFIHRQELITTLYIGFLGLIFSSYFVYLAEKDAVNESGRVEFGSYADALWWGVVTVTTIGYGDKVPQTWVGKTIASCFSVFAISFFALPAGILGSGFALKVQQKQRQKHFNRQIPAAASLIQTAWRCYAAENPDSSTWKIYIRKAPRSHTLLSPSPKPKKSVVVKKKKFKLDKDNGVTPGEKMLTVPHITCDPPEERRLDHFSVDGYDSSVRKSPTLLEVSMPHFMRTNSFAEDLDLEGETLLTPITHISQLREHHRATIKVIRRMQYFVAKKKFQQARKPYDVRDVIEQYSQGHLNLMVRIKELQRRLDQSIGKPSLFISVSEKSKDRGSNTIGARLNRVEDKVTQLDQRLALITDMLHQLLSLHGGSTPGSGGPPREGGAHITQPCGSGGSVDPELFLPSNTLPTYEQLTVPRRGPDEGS
row,SMILES,B-score
1,CCCCNC(=O)CCn1c(=S)[nH]c2cc3c(cc2c1=O)OCO3,inactive
2,CCCCn1c(=S)[nH]c2ncccc2c1=O,10 (active)
3,COc1cccc2cc(C(=O)NCc3ccc(C)cc3)c(=N)oc12,inactive
4,CN(CC(=O)Nc1ccc(Cl)cc1)C(=O)CNC(=O)c1ccc2ccccc2c1,inactive
5,Cc1ccc(/C=N/NC(=O)c2cc3ccccc3cc2O)o1,41 (active)
6,COC(=O)Cn1c2ccc(C)cc2c2nc(C)sc21,inactive
7,Cc1cccc(NC(=S)NC(=O)c2ccc(Br)o2)c1,25 (active)
8,CN1CCCN(C(=O)C2CCCCC2)CC1,inactive
9,Cn1c2ccccc2c2cc(/C=C(\NC(=O)c3ccccc3)C(=O)NCC(=O)O)ccc21,inactive
10,CCCCNC(=O)CN1C(=O)NC(Cc2ccccc2)(Cc2ccccc2)C1=O,inactive
11,CN(C)c1nc(=Nc2cccc(Cl)c2)ss1,12 (active)
12,CCN(CC)N=Nc1cccc(NC(C)=O)c1,inactive
13,CC1CCN(C(=O)c2ccc(S(=O)(=O)Cc3cc(F)ccc3F)c([N+](=O)[O-])c2)CC1,inactive
14,CCCc1ccc(OCC(=O)NNC(=S)NC(=O)c2ccco2)cc1,10 (active)
15,Cc1cccc(-n2c(C)cc(/C=N/NC(N)=S)c2C)c1,8 (active)
16,CCOC(=O)c1c(NC(=S)NC)sc2c1CCCC2,77 (active)
17,CCN(CC)CCn1c(=S)[nH]c2ncccc2c1=O,inactive
18,O=C(N/N=C/c1cccnc1)c1cc2ccccc2cc1O,inactive
19,Cc1cccc(OCC(=O)NC(=S)Nc2ccccc2N2CCOCC2)c1,inactive
20,COc1ccc(CC(=O)n2nc(-c3cccnc3)nc2N)cc1,inactive

row,SMILES,B-score
1,COC(=O)c1sccc1NS(=O)(=O)c1ccc(F)cc1F,inactive
2,COC(=O)c1sccc1NC(=O)COc1ccc(Cl)cc1,inactive
3,S=c1ccc2ccccc2[nH]1,inactive
4,CC(=O)Nc1ccc(S(=O)(=O)N2CCC(C(=O)NC3CC3)CC2)cc1,inactive
5,Clc1cccc(N=C2NN=C(c3ccc4c(c3)OCCO4)CS2)c1,inactive
6,O=C(NCCN1CCOCC1)[C@H](Cc1ccccc1)N1C(=O)c2ccccc2C1=O,11 (active)
7,Cc1sc(NC(=O)C2=COCCO2)c(C#N)c1C,inactive
8,NNc1nc2c(Cl)cccc2s1,inactive
9,COc1ccc(N(CC(=O)NCc2ccc(F)cc2)C(=O)CCC(=O)Nc2nccs2)cc1,inactive
10,S=c1[nH]c2ccccc2c2ccccc12,7 (active)
11,CC1CCN(c2ccc(-c3ccc(NC(=O)c4ccco4)cc3)nn2)CC1,inactive
12,CCOc1ccc(N=C2NC(=O)S/C2=C\c2ccc(O)cc2)cc1,inactive
13,Oc1ccc(Br)cc1C=Nc1ccc2[nH]ncc2c1,inactive
14,O=C(CCN1C(=O)c2ccccc2C1=O)NCCN1CCOCC1,inactive
15,CC(C)(C)c1ccc(Cn2nnc3c(=O)[nH]c(C4CCCN(C(=O)c5ccco5)C4)nc32)cc1 (stereo not drawn),inactive
16,CN(/N=C/c1ccccc1)C(=S)c1ccccc1,inactive
17,Clc1ccc(C[n+]2cc(-c3ccc(Cl)cc3)n3c2CCC3)cc1,inactive
18,CCOc1ccc(C(c2c(C)[nH][nH]c2=O)c2c(C)[nH][nH]c2=O)cc1OCC,inactive
19,COc1cc(C(=O)NCC(=O)NCCSc2ccc(Br)cc2)cc(OC)c1OC,inactive
20,Cc1cccc2sc(N(CCCN(C)C)C(=O)CCS(=O)(=O)c3ccccc3)nc12,30 (active)

row,SMILES,B-score
1,C/C(Cl)=C\Cn1c(Nc2cccc(C)c2)nc2c1c(=O)n(C)c(=O)n2C,inactive
2,CC1CCN(S(=O)(=O)c2ccc(NC(=O)C3CC(=O)N(c4ccccc4)C3)cc2)CC1 (stereo not drawn),inactive
3,COc1cccc2sc(Nc3nc(C)c(C(C)=O)s3)nc12,inactive
4,Cc1cccc(C(=O)N2CCN(S(=O)(=O)N3CCCCC3)CC2)c1,inactive
5,CCc1ccc(NC(=O)C(=O)NNC(=O)c2cccs2)cc1,54 (active)
6,COCCNC(=O)CN1C(=O)CSc2ncccc21,inactive
7,Cc1ccc(S(=O)(=O)Nc2ccc3ncccc3c2)cc1,inactive
8,Cc1ccc(NC2CCCN(C(=O)CCC3(C)CC3)C2)cc1C (stereo not drawn),inactive
9,COc1cccc2sc(N(CCCN(C)C)C(=O)C(c3ccccc3)c3ccccc3)nc12,inactive
10,CCOC(=O)CN(C(=O)COc1nc(-c2ccccc2)cc(C)c1C#N)c1ccc(F)cc1,inactive
11,O=C1/C(=C\Nc2ccccc2)CCN1c1ncccn1,inactive
12,Cc1ccc(S(=O)(=O)N(C)C)cc1NC(=O)COC(=O)/C=C/c1cccs1,inactive
13,Cc1nn(C)c(C(=O)NNC(=S)NC2CCCCC2)c1Cl,inactive
14,Fc1cc(F)c2nc(Nc3nc4c(F)cccc4s3)sc2c1,37 (active)
15,O=C(COc1cc2oc(=O)c3c(c2cc1Cl)CCC3)NCCCN1CCOCC1,inactive
16,O=[N+]([O-])c1ccccc1S(=O)(=O)Nc1cccc2cccnc12,inactive
17,Cc1nnc(Nc2ccccc2F)s1,inactive
18,OC(CNCc1ccc(Cl)c(Cl)c1)c1ccccc1 (stereo not drawn),inactive
